For 30 molecules, CC50, IC50 and Activity results are on record in ChEMBL document CHEMBL4715822, “Structure-based lead optimization to improve antiviral potency and ADMET properties of phenyl-1H-pyrrole-carboxamide entry inhibitors targeted to HIV-1 gp120” (Eur J Med Chem, 2018).

By CC50 is commonly meant the concentration at which the toxic effect on the cells reaches its halfway point. Usually IC50 stands for the point on the concentration scale where inhibition reaches its midpoint.

For one data set, the system named is TZM. Nature of the data set: (§1) Cytotoxicity against human TZM-bl cells assessed as reduction in cell viability incubated for 3 days by XTT assay. The data set is classed as cell-based. The note with it: tzm, 72 h, time 3 day. A general note: Tetrazolium assays rely on reduction of a dye to a coloured formazan, in cell work by metabolically active cells.
Data set [1] deals with Human immunodeficiency virus 1. Nature of the data set: Antiviral activity against HIV-1 HXB-2 infected in human TZM-bl cells assessed as reduction in viral infection pretreated for 30 mins before viral infection and measured after 3 days by luciferase based single cycle infection assay. The data set is classed as functional, organism-based. To be noted: Human immunodeficiency virus 1, M:B_HXB2R.

Another data set has as its system MT2. Nature of the data set: (§2) Cytotoxicity against human MT2 cells assessed as reduction in cell viability incubated for 4 days by XTT assay. The data set is classed as cell-based. The note with it: mt2, 96 h, time 4 day.
Data set [2] is described as follows: Antiviral activity against HIV-1 3B infected in human MT2 cells assessed as reduction in viral infection pretreated for 30 mins before viral infection and measured after 4 days by ELISA based multi cycle infection assay. Type of data set: functional, cell-based. The note with it: Human immunodeficiency virus 1, M:B_HXB2R.
Data set [3] is described as follows: as §1. Type of data set: cell-based. To be noted: TZM-bl cells, time 3 day.
The nature of data set [4]: as §2. The data set is classed as cell-based. To be noted: MT2 cells, time 4 day.
Data set [5] is described as follows: Cytotoxicity against human PBMC cells assessed as reduction in cell viability incubated for 1 hr followed by complete medium addition and measured after 48 hrs by XTT assay. Type of data set: cell-based.
Data set [6] can be described thus: Cytotoxicity against dog Cf2Th-CCR5 cells assessed as reduction in cell viability incubated for 48 hrs by XTT assay. To be noted: cf2th-ccr5, 48 h. Type of data set: cell-based, Canis lupus familiaris.
The nature of data set [7]: Inhibition of HIV1 gp120-mediated cell-cell fusion between viral envelope expressing in human HL2/3 cells to CD4/CCR5 receptor expressing in human TZM-bl cells after 1 hr by luciferase reporter gene assay. To be noted: Human immunodeficiency virus 1, HL2/3, 1 h. The data set is classed as cell-based.
Data set [8] concerns Human immunodeficiency virus 1. Nature of the data set: Antiviral activity against HIV-1 ADA infected in human MOLT-4 cells assessed as reduction in viral transmission to TZM-bl cells incubated for 48 hrs by luciferase based assay. The data set is classed as functional, organism-based. The note with it: Human immunodeficiency virus 1, ADA, MOLT-4, 48 h.
Data set [9] in a line: Induction viral infection in pseudovirus HIV1 ADA infected in dog Cf2Th-CCR5 cells incubated for overnight followed by pretreated for 30 mins and added to cells measured after 48 hrs by luciferase-based assay. Type of data set: cell-based. To be noted: human immunodeficiency virus 1, cf2th-ccr5, 48.5 h.
For data set [10], the system named is Human immunodeficiency virus 1. Nature of the data set: Antiviral activity against pseudovirus HIV-1 HXB-2 harboring Env M434I mutant infected in human U87.CD4.CXCR4 cells assessed as reduction in viral infection pretreated for 30 mins before viral infection and measured after 3 days by luciferase based assay. The data set is classed as functional, cell-based, M:B_HXB2R. A digest of the protocol:
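Pseudoviruses made in HEK293T by co-transfecting an Env-deleted backbone (pSG3Δenv or pNL4-3.Luc.R-.E-) with an HXB-2 Env plasmid carrying single or double substitutions; Env sequences confirmed by sequencing. Virus pretreated 30 min with graded compound, added to U87-CD4-CXCR4 cells (1 × 10⁴/well, plated overnight), incubated 3 days. Cells lysed, luciferase measured, IC50 calculated.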

`NC[C@@H](NC(=O)c1ccc(-c2cc(F)c(Cl)c(F)c2)[nH]1)c1nc(CO)c(CO)s1`: the CC50 with TZM was 53 µM; with MT2, 89.9 µM. Also, the figures for the IC50 in data set [1] and in data set [2] were 2.7 µM and 3.34 µM, respectively.
In the case of `NC[C@H](NC(=O)c1ccc(-c2ccc(C(F)(F)F)cc2)[nH]1)c1ncc(CO)s1`, the CC50 worked out at 35.6 µM in the data set with TZM and 36 µM in the data set on MT2.
Regarding `NC[C@H](NC(=O)c1ccc(-c2ccc(C(F)(F)F)cc2)[nH]1)c1nc(CO)cs1`, the 50% cytotoxic concentration (CC50) in the data set on TZM came out at 24.4 µM; in the data set on MT2, 16.3 µM. Further, the IC50 in data set [1] was 0.47 µM; in data set [2] it was 0.3 µM.
In the case of `NC[C@H](NC(=O)c1ccc(-c2cc(F)c(C(F)(F)F)c(F)c2)[nH]1)c1ncc(CO)s1`, in [3], the CC50 at 72 h worked out at 23 µM. The CC50 at 96 h in data set [4] was determined as 14.3 µM.
On to `NC[C@@H](NC(=O)c1ccc(-c2cc(F)c(Cl)c(F)c2)[nH]1)c1nc(CO)cs1`, for which the CC50 in the data set with TZM turned out to be 27.7 µM; in the data set on MT2, 29.6 µM.
On to `CC(C)(O)c1csc([C@@H](CN)NC(=O)c2ccc(-c3cc(F)c(Cl)c(F)c3)[nH]2)n1`, for which the results for the CC50 in the data set with TZM and with MT2 were 27.2 µM and 18 µM, respectively. Also, the concentration for half-maximal inhibition (IC50) turned out to be 0.56 µM in [1] and 0.8 µM in data set [2].
For `Cc1c(F)cc(-c2ccc(C(=O)N[C@H](CN)c3ncc(CO)s3)[nH]2)cc1F`, in that order: 32.9 µM, 26.8 µM, 0.2 µM and 0.2 µM.
In the case of `NC[C@H](NC(=O)c1ccc(-c2cc(F)c(Cl)c(F)c2)[nH]1)c1ncc(CO)s1`, the CC50 at 72 h in [3] came to 39.5 µM. Also, in data set [5], the CC50 at 49 h was over 60 µM. The CC50 at 96 h in [4] worked out at 37 µM.
For `NC[C@@H](NC(=O)c1ccc(-c2cc(F)c(Cl)c(F)c2)[nH]1)c1ncc(CO)o1`, the CC50 at 72 h in data set [3] amounted to 30.9 µM. Further, the CC50 at 96 h in data set [4] stood at 44.7 µM.
Turning to `NC[C@H](NC(=O)c1ccc(-c2ccc(C(F)(F)F)c(F)c2)[nH]1)c1ncc(CO)s1`, the values for the CC50 with TZM and with MT2 were 30.5 µM and 25.6 µM, respectively. Besides, the IC50 is 0.44 µM in data set [1] and 0.25 µM in [2].
On to `Cc1c(F)cc(-c2ccc(C(=O)N[C@H](CN)c3nc(CO)cs3)[nH]2)cc1F`, for which the CC50 in the data set on TZM is 20.6 µM; in the data set on MT2, 15.9 µM. Besides, the IC50 amounted to 0.54 µM in [1] and 0.6 µM in data set [2].
For `CNC[C@@H](NC(=O)c1ccc(-c2ccc(C(F)(F)F)cc2)[nH]1)c1nc(CO)cs1`, the CC50 turned out to be 23.5 µM in the data set with TZM and 19.8 µM in the data set on MT2. For the same molecule, the values for the IC50 in data set [1] and in data set [2] were 0.62 µM and 0.6 µM, respectively.
For `CC(C)(O)c1csc([C@H](CN)NC(=O)c2ccc(-c3cc(F)c(Cl)c(F)c3)[nH]2)n1`, in that order: 28.4 µM, 16.6 µM, 0.23 µM and 0.25 µM.
As for `NC[C@H](NC(=O)c1ccc(-c2ccc(C(F)(F)F)c(F)c2)[nH]1)c1nc(CO)c(CO)s1`, the results for the CC50 in the data set on TZM and in the data set on MT2 were over 65 µM and 92.3 µM, respectively. The IC50 in [1] came to 3.1 µM; in data set [2], 3.6 µM.
Turning to `NC[C@@H](NC(=O)c1ccc(-c2ccc(C(F)(F)F)cc2)[nH]1)c1nc(CO)cs1`, the CC50 in the data set with TZM is 27.6 µM; in the data set with MT2 it was 15.1 µM. The IC50 was 0.9 µM in [1] and 1.75 µM in data set [2].
In the case of `NC[C@@H](NC(=O)c1ccc(-c2ccc(C(F)(F)F)c(F)c2)[nH]1)c1ncc(CO)s1`, the CC50 came out at 18.5 µM in the data set on TZM and 21.5 µM in the data set with MT2. Further, the IC50 is 0.2 µM in data set [1] and 0.24 µM in [2].
For `Cc1c(F)cc(-c2ccc(C(=O)N[C@@H](CN)c3ncc(CO)s3)[nH]2)cc1F`, in that order: 33.2 µM, 27 µM, 0.47 µM and 0.2 µM.
For the molecule `NC[C@@H](NC(=O)c1ccc(-c2cc(F)c(Cl)c(F)c2)[nH]1)c1ncc(CO)s1`, the CC50 at 72 h in [3] stood at 20.6 µM. For the same molecule, in data set [4], the CC50 at 96 h turned out to be 17.4 µM.
Consider `CNC[C@@H](NC(=O)c1ccc(-c2cc(F)c(Cl)c(F)c2)[nH]1)c1nc(CO)cs1`, for which the CC50 in the data set on TZM turned out to be 23.8 µM; with MT2, 24 µM. The IC50 in [1] amounted to 0.25 µM; in [2], 0.4 µM.
Regarding `NC[C@@H](NC(=O)c1ccc(-c2ccc(C(F)(F)F)c(F)c2)[nH]1)c1nc(CO)c(CO)s1`, the CC50 in the data set on TZM is over 65.4 µM; with MT2, 72.4 µM. The IC50 in [1] is 1.8 µM; in data set [2] it was 2 µM.
In the case of `Cc1c(F)cc(-c2ccc(C(=O)N[C@@H](CN)c3nc(CO)cs3)[nH]2)cc1F`, the CC50 in the data set with TZM turned out to be 18.5 µM; in the data set on MT2, 25.5 µM. The IC50 in data set [1] and in data set [2] was 0.18 µM in each case.
For the molecule `NC[C@@H](NC(=O)c1ccc(-c2cc(F)c(C(F)(F)F)c(F)c2)[nH]1)c1ncc(CO)s1`, the 50% cytotoxic concentration (CC50) at 72 h in data set [3] turned out to be 23.5 µM. In addition, the 50% cytotoxic concentration (CC50) at 96 h in data set [4] came out at 15.5 µM.
For the molecule `CNC[C@H](NC(=O)c1ccc(-c2ccc(C(F)(F)F)cc2)[nH]1)c1nc(CO)cs1`, the cytotoxic concentration (CC50) with TZM is 22.4 µM; in the data set on MT2 it was 17 µM. Moreover, the IC50 stood at 0.31 µM in [1] and 0.1 µM in data set [2].
For `CNC[C@H](NC(=O)c1ccc(-c2cc(F)c(Cl)c(F)c2)[nH]1)c1nc(CO)cs1`, in that order: 18 µM, 18.8 µM, 0.23 µM and 0.18 µM.
Consider `CC1(C)CC(NC(=O)C(=O)Nc2ccc(Cl)cc2)CC(C)(C)N1`, for which the CC50 in [6] was over 60 µM. In addition, in [7], the IC50 came out at 9.1 µM.
In the case of `NC[C@@H](NC(=O)c1ccc(-c2ccc(C(F)(F)F)c(F)c2)[nH]1)c1nc(CO)cs1`, the CC50 in the data set with TZM stood at 17.3 µM; in the data set with MT2 it was 20.5 µM.
For the molecule `NC[C@H](NC(=O)c1ccc(-c2cc(F)c(Cl)c(F)c2)[nH]1)c1nc(CO)c(CO)s1`, the CC50 with TZM was over 70 µM; in the data set with MT2, 96.7 µM. Also, the IC50 worked out at 2.3 µM in [1] and 3 µM in data set [2].
In the case of `COC(C)(C)c1csc([C@@H](CN)NC(=O)c2ccc(-c3cc(F)c(Cl)c(F)c3)[nH]2)n1`, the CC50 was determined as 39.6 µM with TZM and 29.5 µM with MT2. For the same molecule, the IC50 was 9.3 µM in [1] and 6.1 µM in data set [2].
As to `NC[C@H](NC(=O)c1ccc(-c2cc(F)c(Cl)c(F)c2)[nH]1)c1ncc(CO)o1`, the CC50 at 72 h in data set [3] is 27.7 µM. Besides, the CC50 at 96 h in [4] was found to be 26.5 µM.
Consider `NC[C@@H](NC(=O)c1ccc(-c2ccc(C(F)(F)F)cc2)[nH]1)c1ncc(CO)s1`, for which the CC50 in [6] stood at 37.7 µM; in the data set with MT2 it was 32 µM. Moreover, the results for the IC50 in data set [8] and in data set [10] were 1 µM and 0.97 µM, respectively. For the same molecule, the Activity result in data set [9] is “Non-Toxic”. For the same molecule, in data set [5], the CC50 at 49 h was 61 µM.
